The values that follow come from ChEMBL document CHEMBL2311378, “Synthesis and biological activity against Trypanosoma cruzi of substituted 1,4-naphthoquinones” (Eur J Med Chem, 2013).

The test system of experiment [1] is Trypanosoma cruzi. Put plainly: Antitrypanosomal activity against Trypanosoma cruzi Y bloodstream trypomastigotes isolated from infected Swiss mouse blood assessed as lysis level after 24 hrs. Type of experiment: functional, organism-based. A digest of the protocol: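 Infected mouse blood diluted with healthy mouse blood to 10⁶ trypomastigotes ml⁻¹. Compounds dissolved in DMSO, added to the blood, and incubated at 4 °C for 24 h. Remaining trypomastigotes were counted. Run in triplicate alongside DMSO and crystal violet controls. IC50 is the concentration lysing 50% of parasites.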

The test system of experiment [2] is Trypanosoma cruzi. Briefly: Antitrypanosomal activity against Trypanosoma cruzi Y bloodstream trypomastigotes isolated from infected Swiss mouse blood assessed as lysis level at 8.0 uM after 24 hrs. It is filed as functional.
For experiment [3], the system named is Trypanosoma cruzi. Put plainly: Antitrypanosomal activity against Trypanosoma cruzi Y bloodstream trypomastigotes isolated from infected Swiss mouse blood assessed as lysis level at 2.0 uM after 24 hrs. Type of experiment: functional.
The test system of experiment [4] is Trypanosoma cruzi. Briefly: Antitrypanosomal activity against Trypanosoma cruzi Y bloodstream trypomastigotes isolated from infected Swiss mouse blood assessed as lysis level at 0.5 uM after 24 hrs. Type of experiment: functional.
For experiment [5], the system named is Trypanosoma cruzi. Briefly: Antitrypanosomal activity against Trypanosoma cruzi Y bloodstream trypomastigotes isolated from infected Swiss mouse blood assessed as lysis level at 32.0 uM after 24 hrs. It is filed as functional.

Regarding `CN(C)c1ccc(C(=C2C=CC(=[N+](C)C)C=C2)c2ccc(N(C)C)cc2)cc1` [GENTIAN VIOLET], the half-inhibitory concentration (IC50) (as a rule, the concentration that gives 50% inhibition) in experiment [1] worked out at 31 µM.
The same measure, in the same setting: under `O=C1C=C(O)C(=O)c2ccccc21` [LAWSONE] stands more than 2500 µM.
For `CCCCCCCC/C=C/CCCCCCCC1=CC(=O)c2ccccc2C1=O`, the Activity was 46.1% in experiment [2], 45.5% in experiment [3], 37.2% in experiment [4] and 49.2% in experiment [5]. The IC50 in experiment [1] came out at 8.1 µM.
Turning to `CCCCCCCC1=C(CCCCCCC)C(=O)c2ccccc2C1=O`, the Activity was 10.6% in experiment [2], 8.9% in experiment [3], 8.1% in experiment [4] and 18.3% in experiment [5]. For the same molecule, in experiment [1], the IC50 turned out to be 124 µM.
The corresponding values for `CCCCC/C=C/C/C=C/CCCCCCCC1=CC(=O)c2ccccc2C1=O` are 30.9%, 7.8%, 0%, 49.2% and 26.4 µM.
`COc1ccc(C(CC(=O)O)C2=CC(=O)c3ccccc3C2=O)cc1` (racemic): the Activity turned out to be 14.1% in experiment [2], 10.5% in experiment [3], 0% in experiment [4] and 38.7% in experiment [5]. Further, the IC50 in experiment [1] was 48.5 µM.
As for `COc1ccc(C(CC(=O)O)C2=C(C)C(=O)c3ccccc3C2=O)cc1` (racemic), the Activity in experiment [2] is reported as 34%; in experiment [3], 24.6%; in experiment [4], 12%; in experiment [5], 55%. In addition, in experiment [1], the IC50 is 17.4 µM.
As for `CCCCC/C=C\C/C=C/CCCCCCCC1=C(O)C(=O)c2ccccc2C1=O`, the Activity in experiment [2] stood at 42.9%; in experiment [3], 47.6%; in experiment [4], 44.5%; in experiment [5], 50.8%. The IC50 in experiment [1] was 7.8 µM.
Take `CCCCC/C=C/C/C=C/CCCCCCCC1=C(C)C(=O)c2ccccc2C1=O`: the Activity came to 47.1% in experiment [2], 25.6% in experiment [3], 15.2% in experiment [4] and 44.5% in experiment [5]. Besides, the IC50 in experiment [1] was found to be 16.9 µM.
The corresponding values for `O=C1C(CCCCc2ccccc2)=C(CCCCc2ccccc2)C(=O)c2ccccc21` are 35.1%, 21.5%, 3%, 44% and 25.1 µM.
Regarding `CCCCCCCC/C=C/CCCCCCCC1=C(C)C(=O)c2ccccc2C1=O`, the Activity in experiment [2] was 35.1%; in experiment [3], 25.1%; in experiment [4], 27.2%; in experiment [5], 34%. The IC50 in experiment [1] turned out to be 32.6 µM.
On to `CCCCCCCC/C=C/CCCCCCCC1=C(O)C(=O)c2ccccc2C1=O`, for which the Activity in experiment [2] was found to be 51.3%; in experiment [3], 22.5%; in experiment [4], 13.1%; in experiment [5] it was 57.6%. Further, the IC50 in experiment [1] is 10.6 µM.
